Converted amounts (≈) assume the structure as drawn.
Key:
Hepatitis B virus = test: Antiviral activity against HBV infected in human HepG2(2.2.15) cells assessed as decrease in HBV genome replication after 5 days by qPCR method; type: functional, cell-based; conditions: HepG2 2.2.15, 120 h
Procedure, shortened: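 HepG2.2.15 cells (stable HBV genome, Hep G2-derived; DMEM-F12, 10% FBS, penicillin/streptomycin, 0.5 mg/mL G418) seeded 3 × 10^4/well, incubated overnight at 37 °C. Compounds serially half-log diluted in DMSO, then in medium; final DMSO 0.5%. HBV DNA extracted and quantified by qPCR.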

[1] = Cytotoxicity against HBV infected human HepDE19 cells assessed as decrease in cell viability after 5 days by CCK8 assay; type: cell-based
Procedure, shortened: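 Tetracycline-inducible HBV HepDE19 cells seeded 5 × 10^3/well and treated with compounds. After 5 days, viability read by CCK-8 (2 h, 37 °C; absorbance 450 and 630 nm).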

[2] = Selectivity index, ratio of CC50 for HBV infected human HepDE19 cells to EC50 for HBV infected in human HepG2(2.2.15) cells
Procedure, shortened: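 Selectivity index calculated as CC50 (HepDE19, CCK-8 viability after 5 days) divided by EC50 (HBV DNA reduction in HepG2.2.15 cells, qPCR).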

[3] = Solubility of compound in phosphate buffer at pH 6.5 after one night incubation by HPLC-UV method; type: physicochemical

Row | SMILES | EC50 (Hepatitis B virus) | CC50 at 120 h [1] | Ratio CC50/EC50 [2] | solubility [3]
1 | CCOC(=O)C1=C(CN2CCOC[C@H]2C(=O)O)NC(c2nccs2)=N[C@H]1c1ccc(Br)cc1Cl | 3 nM | 31000 nM | – | –
2 | COC(=O)C1=C(CN2CCSCC2C(=O)O)NC(c2nccs2)=N[C@H]1c1ccc(F)cc1Cl (single isomer, unassigned) | 38 nM | 60000 nM | 1579 | 584 µg/mL (≈ 1140 µM)
3 | COC(=O)C1=C(CN2CCOC[C@H]2C(=O)O)NC(c2nccs2)=N[C@H]1c1cccc(F)c1Cl | 4 nM | > 100000 nM | >25000 | –
4 | CCOC(=O)C1=C(CN2CCOC[C@H]2C(=O)O)NC(c2nccs2)=N[C@H]1c1ccc(OC)cc1 | > 100 nM | – | – | –
5 | CCOC(=O)C1=C(CN2CCOC[C@H]2C(=O)O)NC(c2nccs2)=N[C@H]1c1ccc(C#N)cc1 | > 100 nM | – | – | –
6 | CCOC(=O)C1=C(CN2CCOC[C@H]2C(=O)O)NC(c2nccs2)=N[C@H]1c1cccc(F)c1Br | 0.7 nM | 95000 nM | – | –
7 | COC(=O)C1=C(CN2CCOC(C(=O)O)C2)NC(c2nccs2)=N[C@H]1c1ccc(F)cc1Cl (some centres undefined) | 333 nM | > 100000 nM | >300 | > 592 µg/mL
8 | COC(=O)C1=C(C)NC(c2nccs2)=N[C@H]1c1ccc(F)cc1Cl | 80 nM | 83000 nM | 1038 | 16 µg/mL (≈ 43.7 µM)
9 | O=C(OCC(F)(F)F)C1=C(CN2CCOC[C@H]2C(=O)O)NC(c2nccs2)=N[C@H]1c1ccc(F)cc1Cl | 13 nM | 27000 nM | 2077 | –
10 | COC(=O)C1=C(CN2CCOC[C@H]2C(N)=O)NC(c2nccs2)=N[C@H]1c1ccc(F)cc1Cl | 3 nM | > 100000 nM | >33333 | 205 µg/mL (≈ 415 µM)
11 | CCOC(=O)C1=C(CN2CCOC[C@H]2C(=O)O)NC(c2nccs2)=N[C@H]1c1ccc(F)c(F)c1C | 0.6 nM | 97000 nM | – | –
12 | CCOC(=O)C1=C(CN2CCOC[C@H]2C(=O)O)NC(c2nccs2)=N[C@H]1c1ccc(F)c(F)c1Cl | 0.6 nM | 29000 nM | 48333 | –
13 | N#CC1=C(CN2CCOC[C@H]2C(=O)O)NC(c2nccs2)=N[C@H]1c1ccc(F)cc1Cl | > 1000 nM | – | – | –
14 | CCOC(=O)C1=C(CN2CCOC[C@H]2C(=O)O)NC(c2nccs2)=N[C@H]1c1ccc(F)cc1C | 3 nM | > 100000 nM | >33333 | –
15 | COCCOC(=O)C1=C(CN2CCOC[C@H]2C(=O)O)NC(c2nccs2)=N[C@H]1c1ccc(F)cc1Cl | 190 nM | > 100000 nM | >526 | –
16 | COC(=O)C1=C(CN2CCOC[C@H]2CC(=O)O)NC(c2nccs2)=N[C@H]1c1ccc(F)cc1Cl | 600 nM | > 100000 nM | >167 | > 638 µg/mL
17 | COC(=O)C1=C(CN2CCOC[C@H]2CNS(C)(=O)=O)NC(c2nccs2)=N[C@H]1c1ccc(F)cc1Cl | 4 nM | 88000 nM | 22000 | 48 µg/mL (≈ 86 µM)
18 | CCOC(=O)C1=C(CN2CCOC[C@H]2C(=O)O)NC(c2nccs2)=N[C@H]1c1ccc(C)cc1Cl | 3 nM | > 100000 nM | >33333 | –
19 | CC(C)(C)OC(=O)C1=C(CN2CCOC[C@H]2C(=O)O)NC(c2nccs2)=N[C@H]1c1ccc(F)cc1Cl | > 100 nM | 41000 nM | – | –

Row | SMILES | EC50 (Hepatitis B virus) | CC50 at 120 h [1] | Ratio CC50/EC50 [2] | solubility [3]
20 | COC(=O)C1=C(CN2CCOC[C@H]2CCC(=O)O)NC(c2nccs2)=N[C@H]1c1ccc(F)cc1Cl | 150 nM | > 100000 nM | >667 | > 697 µg/mL
21 | CCOC(=O)C1=C(CN2CCOC[C@H]2C(=O)O)NC(c2nccs2)=N[C@H]1c1cccc(C#N)c1Cl | > 100 nM | – | – | –
22 | COC(=O)C1=C(CN2CCOC[C@H]2C(=O)O)NC(c2nc(C3CC3)cs2)=N[C@H]1c1ccc(F)cc1Cl | 22 nM | – | – | –
23 | COC(=O)C1=C(CN2CCOC[C@H]2C(=O)O)NC(c2ncoc2C)=N[C@H]1c1ccc(F)cc1Cl | 14 nM | > 100000 nM | >7143 | –
24 | COC(=O)C1=C(CN2CCOC[C@H]2C(=O)O)NC(c2ncco2)=N[C@H]1c1ccc(F)cc1Cl | > 1000 nM | > 100000 nM | – | –
25 | COC(=O)C1=C(CN2CCOC[C@H]2C(=O)O)NC(c2nccs2)=N[C@H]1c1ccc(F)c(F)c1Br | 1 nM | 80000 nM | 80000 | –
26 | COC(=O)C1=C(CN2CCCC[C@H]2C(=O)O)NC(c2nccs2)=N[C@H]1c1ccc(F)cc1Cl | > 1000 nM | – | – | –
27 | CCOC(=O)C1=C(CN2CCOC[C@H]2C(=O)O)NC(c2nccs2)=N[C@H]1c1ccc(F)cc1 | 15 nM | 62000 nM | 4133 | –
28 | COC(=O)C1=C(CN2CCOC[C@H]2C(=O)O)NC(c2ncc(F)cc2F)=N[C@H]1c1ccc(F)cc1Cl | 8 nM | 23000 nM | 2875 | –
29 | COC(=O)C1=C(CN2CCOC[C@H]2C(=O)O)NC(c2nccs2)=N[C@H]1c1ccc(F)cc1C(F)(F)F | > 100 nM | > 100000 nM | – | –
30 | COC(=O)C1=C(CN2CCOC[C@H]2C(=O)O)NC(c2nccn2C)=N[C@H]1c1ccc(F)cc1Cl | 42 nM | 82000 nM | 1952 | –
31 | CCNC(=O)C1=C(CN2CCOC[C@H]2C(=O)O)NC(c2nccs2)=N[C@H]1c1ccc(F)cc1Cl | > 1000 nM | – | – | –
32 | COC(=O)C1=C(CN2CCOC[C@H]2C(=O)O)NC(c2nccs2)=N[C@H]1c1ccc(C)cc1Cl | 11 nM | > 100000 nM | >9091 | –
33 | COC(=O)C1=C(CN2CCO[C@H](C(C)C)[C@H]2C(=O)O)NC(c2nccs2)=N[C@H]1c1ccc(F)cc1Cl | 5 nM | 81000 nM | 16200 | –
34 | COC(=O)C1=C(CN2CCOC[C@@]2(C)C(=O)O)NC(c2nccs2)=N[C@H]1c1ccc(F)cc1Cl | 20 nM | > 100000 nM | – | 600 µg/mL (≈ 1180 µM)
35 | COC(=O)C1=C(CN2CCNC[C@H]2C(=O)O)NC(c2nccs2)=N[C@H]1c1ccc(F)cc1Cl | > 1000 nM | – | – | –
36 | CC(C)OC(=O)C1=C(CN2CCOC[C@H]2C(=O)O)NC(c2nccs2)=N[C@H]1c1ccc(F)cc1Cl | 17 nM | 72000 nM | 4235 | –
37 | CCOC(=O)C1=C(CN2CCOC[C@H]2C(=O)O)NC(c2nccs2)=N[C@H]1c1ccc(F)c(F)c1Br | 0.7 nM | 51000 nM | 72857 | –
38 | CCOC(=O)C1=C(CN2CCOC[C@H]2C(=O)O)NC(c2nccs2)=N[C@H]1c1cccc(Cl)c1Cl | > 100 nM | – | – | –

Row | SMILES | EC50 (Hepatitis B virus) | CC50 at 120 h [1] | Ratio CC50/EC50 [2] | solubility [3]
39 | COC(=O)C1=C(CN2CCOC[C@H]2C(=O)O)NC(c2nc(C)cs2)=N[C@H]1c1ccc(F)cc1Cl | 7 nM | > 100000 nM | >14826 | –
40 | COC(=O)C1=C(CN2CCOC[C@H]2C(=O)O)NC(c2nccs2)=N[C@H]1c1ccc(F)cc1C | 8 nM | > 100000 nM | 12500 | –
41 | COC(=O)C1=C(C)NC(c2ncc(F)cc2F)=N[C@H]1c1ccc(F)cc1Cl | 50 to 80 nM | – | – | –
42 | COC(=O)C1=C(CN2CCOC[C@H]2C(=O)O)NC(c2nccs2)=N[C@H]1c1ccc(C(F)(F)F)cc1Cl | > 100 nM | 50000 nM | 431 | –
43 | COC(=O)C1=C(CN2CCOC[C@H]2C(=O)O)NC(c2nccs2)=N[C@H]1c1ccc(F)cc1C1CC1 | > 100 nM | > 100000 nM | – | –
44 | COC(=O)C1=C(CN2CCN(C(C)=O)C[C@H]2C(=O)O)NC(c2nccs2)=N[C@H]1c1ccc(F)cc1Cl | > 1000 nM | – | – | –
45 | COC(=O)C1=C(CN2CCOC[C@H]2C(=O)O)NC(c2ncccn2)=N[C@H]1c1ccc(F)cc1Cl | > 1000 nM | > 100000 nM | – | –
46 | CCOC(=O)C1=C(CN2CCOC[C@H]2C(=O)O)NC(c2nccs2)=N[C@H]1c1ccc(F)cc1F | 14 nM | > 100000 nM | >7143 | –
47 | CCOC(=O)C1=C(CN2CCOC[C@H]2C(=O)O)NC(c2nccs2)=N[C@H]1c1ccccc1Cl | 14 nM | > 100000 nM | >7143 | –
48 | COC(=O)C1=C(CN2CCOC[C@@H]2C(=O)O)NC(c2nccs2)=N[C@H]1c1ccc(F)cc1Cl | 79 nM | > 100000 nM | >1266 | –
49 | COC(=O)C1=C(CN2CCOC[C@H]2C(=O)O)NC(c2nccs2)=N[C@H]1c1ccc(F)cc1Br | 6 nM | > 100000 nM | – | –
50 | COC(=O)C1=C(C)NC(c2nccs2)=NC1c1cccc(C(=O)O)c1 (centres undefined) | > 1000 nM | – | – | –
51 | COC(=O)C1=C(CN2CCOC[C@H]2C(=O)OC)NC(c2nccs2)=N[C@H]1c1ccc(F)cc1Cl | 4 nM | – | – | < 1 µg/mL
52 | CCCOC(=O)C1=C(CN2CCOC[C@H]2C(=O)O)NC(c2nccs2)=N[C@H]1c1ccc(F)cc1Cl | 12 nM | > 100000 nM | >8333 | –
53 | COC(=O)C1=C(C)NC(c2nc(C(=O)O)cs2)=NC1c1ccc(F)cc1Cl (centres undefined) | > 1000 nM | – | – | –
54 | COC(=O)C1=C(CN2CCOCC2CO)NC(c2nccs2)=N[C@H]1c1ccc(F)cc1Cl (some centres undefined) | 5 nM | 74000 nM | 14800 | 475 µg/mL (≈ 988 µM)
55 | CCOC(=O)C1=C(CN2CCOC[C@H]2C(=O)O)NC(c2nccs2)=N[C@H]1c1ccc(F)cc1Br | – | 72000 nM | – | –
56 | COC(=O)C1=C(CN2CCOC[C@H]2C(=O)O)NC(c2nccs2)=N[C@H]1c1ccc(F)c(F)c1Cl | 1 nM | > 100000 nM | >100000 | –
57 | CC1=C(C(=O)O)C(c2ccc(F)cc2Cl)N=C(c2nccs2)N1 (centres undefined) | > 1000 nM | – | – | –

Reference: ChEMBL document CHEMBL4007508, “Discovery and Pre-Clinical Characterization of Third-Generation 4-H Heteroaryldihydropyrimidine (HAP) Analogues as Hepatitis B Virus (HBV) Capsid Inhibitors” (J Med Chem, 2017)
